# Laboratory results reported in article PMC3966479 (Science (New York, N.Y.), 2013).
# B1: mCD47: recombinant mouse CD47 (protein, UniProt Q61735 19-303, looked up)
# Leukocyte surface antigen CD47: QLLFSNVNSIEFTSCNETVVIPCIVRNVEAQSTEEMFVKWKLNKSYIFIYDGNKNSTTTDQNFTSAKISVSDLINGIASLKMDKRDAMVGNYTCEVTELSREGKTVIELKNRTVSWFSPNEKILIVIFPILAILLFWGKFGILTLKYKSSHTNKRIILLLVAGLVLTVIVVVGAILLIPGEKPVKNASGLGLIVISTGILILLQYNVFMTAFGMTSFTIAILITQVLGYVLALVGLCLCIMACEPVHGPLLISGLGIIALAELLGLVYMKFVASNQRTIQPPRNR
# Tests used:
# THP1 macrophages = assay: In vitro phagocytosis of opsonized nanobeads by THP1 macrophages; type: cell-based, human; settings: THP1, DMSO solvent
# Summary of the method: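 Fluorescent 100-nm streptavidin-coated polystyrene beads, opsonized with antistreptavidin antibody, with or without attached hCD47, given to THP1 cells in vitro. Phagocytosis scored at 45 min. Cultures fixed without permeabilization, and non-ingested beads immunostained with a secondary antibody against the antistreptavidin opsonin. Data as means ± SEM.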
# macrophages / phagocytes = assay: Circulation of nanobeads in NSG mice; type: in vivo, mouse (NSG); settings: opsonized nanobeads, i.v.
# [1] = Organ localization of nanobeads by whole-body NIRF imaging; type: in vivo, mouse (NSG); settings: NIRF beads
molecule,measurement,setting,value
Cc1ccc2c(c1)C(=O)C1(O)CCN(c3ccccc3)C1=N2 (stereo not shown) [blebbistatin],inhibition of uptake by 50 µM compound,"THP1 macrophages; 50 µM, inhibition of myosin-IIA",inhibited
O=S(=O)(O)c1ccc2cc(N=Nc3cc(S(=O)(=O)O)c4cccnc4c3O)ccc2c1 [NSC-87877],reversal of hCD47 inhibition of uptake,"THP1 macrophages; SHP1 inhibition, hCD47 beads",blocks the inhibition of uptake by hCD47
B1,effect on circulation / clearance of nanobeads,macrophages / phagocytes,enhanced persistence in circulation
same,splenic / organ localization of nanobeads,[1],moderate but suppressed splenic localization
